# Screening data from PubChem.
# OX1R antag-1 – blocks the human orexin 1 receptor. OX1R-expressing cells, FRET antagonist read-out. inhibition, % at 6.6 µM. hit rate 1.8% among 330,000. AID 485270; in the data active means inhibition mostly above about 38%, no sharp cut-off; inactive means mostly below about 40%
# Target sequence (O43613 whole entry, looked up): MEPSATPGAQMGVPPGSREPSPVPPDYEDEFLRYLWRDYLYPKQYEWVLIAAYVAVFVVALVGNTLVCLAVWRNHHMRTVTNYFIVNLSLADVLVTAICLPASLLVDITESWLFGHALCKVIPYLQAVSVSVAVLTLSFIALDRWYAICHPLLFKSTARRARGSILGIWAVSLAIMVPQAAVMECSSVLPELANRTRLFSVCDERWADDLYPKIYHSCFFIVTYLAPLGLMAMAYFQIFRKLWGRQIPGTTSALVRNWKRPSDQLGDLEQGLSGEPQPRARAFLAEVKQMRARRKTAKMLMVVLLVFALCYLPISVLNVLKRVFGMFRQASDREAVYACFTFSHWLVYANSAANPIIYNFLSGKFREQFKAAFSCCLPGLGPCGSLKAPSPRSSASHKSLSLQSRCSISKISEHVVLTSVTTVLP
# GPR7 antagonist – human neuropeptides B/W receptor 1 antagonism. inhibition, % at 4.4 µM. GPR7-expressing cells, fluorescence antagonist assay. AID 1861. hit rate 1.1% among 290,000; in the data active means inhibition above about 16%, passing the limit was not always enough;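 further: cells stimulated with the agonist NPW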
# TAAR1 antagonist – human TAAR1 antagonism; Q96RJ0; CHO RD-HGA16 TAAR1, Fluo-8 calcium fluorescence, antagonist; inhibition, % at 3 µM; hit rate 1.5% among 360,000; AID 624466;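 active means inhibition above a per-plate cutoff, the mean inhibition of test compounds on that plate plus 3 SD, cut at about 49% in these data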
#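 Test system: CHO RD-HGA16 cells bearing hTAAR1 | Reagent: β-PEA, EC80 | Compound dosing: 3 µM, single point | Schedule: Dye loading 75 min at 37 °C, then 30 min room temperature | Signal: Calcium fluorescence with Fluo-8 | Evaluation: Percent inhibition of PEA-evoked calcium signal, max/basal emission ratio | Control set: DMSO-only wells and EC80 β-PEA-stimulated wells | Repeats: Singlicate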
# TAAR1 ag – human TAAR1 agonism; Q96RJ0; CHO RD-HGA16 TAAR1, Fluo-8 calcium fluorescence; vehicle wells 0%, saturating PEA agonist 100%; activation, % at 3 µM; hit rate 0.99% among 360,000; AID 624467;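 active means activation above the mean activation of all test compounds in the run plus 3 SD, cut at about 38% in these data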
#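 System: CHO-derived RD-HGA16 cells with stable Gα16 and human TAAR1 / Times: 17-24 h plating, Fluo-8 75 min 37 °C, 30 min RT / Technique: calcium-sensitive Fluo-8 signal, excitation 470-495, emission 515-575 nm / Measure: % activation relative to PEA EC100 response / Benchmarks: DMSO and PEA EC100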
# OX1R antag-2 – human HCRTR1 antagonism | O43613 | hit rate 0.43% among 330,000 | CHO/OX1R cells, Fluo-8 calcium fluorescence, orexin A | inhibition, % at 5 µM | AID 434989;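 active means inhibition above its plate's threshold, mean inhibition of all tested compounds on the plate plus 3 SD, cut at about 37% in these data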
# CHO parental Ca – counter-screen: ATP calcium response change in parental CHO cells | parental CHO-K1, ATP-induced calcium, Fluo-8 fluorescence | inhibition, % at 5.6 µM | hit rate 0.63% among 330,000 | AID 463079;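 active means inhibition above that plate's mean sample inhibition plus 3 SD, cut at about 26% in these data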
#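 Measured by: calcium-sensitive Fluo-8 fluorescence / Test system: CHO parental line / Controls: ATP-challenged DMSO wells low, unchallenged DMSO wells high / Measure: % inhibition / Compound: single nominal dose of 5.6 µM per compound / Replicates: single well per compound, no replicates / Reagent: ATP as calcium-mobilizing challenge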
# Hits are given with their value; – = inactive; · = not tested or not shown. Compounds with a hit are over-represented: about 4.5% of the library has one in this group of screens.
SMILES,OX1R antag-1,GPR7 antagonist,TAAR1 antagonist,TAAR1 ag,OX1R antag-2,CHO parental Ca
O=c1[nH][nH]c(=O)c2cc([N+](=O)[O-])ccc12,51.7,·,–,–,–,–
Cc1cc(C)cc(N(CC(=O)NCc2ccc(F)cc2)C(=O)c2snc(C(N)=O)c2N)c1,–,–,–,41,–,–
CC1CCN(C(=O)COC(=O)c2cccc(S(=O)(=O)N3CCOCC3)c2)CC1,·,·,–,–,·,·
c1ccc(Cn2nnnc2C(c2cccnc2)N2CCN(c3ccccc3)CC2)cc1 (centres undefined),–,–,50.6,–,–,–
Cc1cccc(C(=O)NNC(=O)c2ccccc2)c1,–,–,–,–,–,–
O=C(NCC1CCCN1S(=O)(=O)c1cccs1)c1cccc(Cl)c1 (centres undefined),53,·,–,–,–,–
Cc1ccc2[nH]c(=O)c(CN(Cc3cccnc3)Cc3nnnn3CC3CCCO3)cc2c1 (centres undefined),–,–,–,–,–,–
CCN(CC)S(=O)(=O)c1ccc(NC(=O)C2c3ccccc3Oc3ccccc32)cc1,–,–,–,41.3,–,–
COc1cccc(C2c3[nH]c4ccccc4c3C[C@H]3C(=O)N(c4ccccc4C(=O)NCCCN4CCOCC4)C(=O)N23)c1 (some centres undefined),–,–,–,–,–,–
O=C(N/N=C/c1cccc(Oc2ccccc2)c1)c1ccc(O)cc1O,·,–,–,–,·,·
COc1ccc(OC)c2sc(N3CCN(C(=O)c4ccc([N+](=O)[O-])s4)CC3)nc12,46,·,–,–,–,–
O=[N+]([O-])c1ccc(N2CCN(C(=S)Nc3ccccc3)CC2)cc1,–,–,–,–,–,–
Cc1cc(N2CCNC[C@H]2C)ccc1N1CCN(Cc2ccccc2)[C@H](C)C1,·,·,–,–,·,·
CC(=O)Nc1ccc(OCC(O)Cn2c3ccccc3c3ccccc32)c(C)c1 (centres undefined),–,–,65,–,–,–
Cc1ccc(C(=O)OCC(=O)Nc2ccc(C)c(S(=O)(=O)N3CCCCC3)c2)o1,·,·,–,–,·,·
COc1ccc(-c2nc3cc(C)ccn3c2NC(=O)c2ccccc2OC)cc1,–,–,–,–,–,–
O=C(COC(=O)c1ccc(O)cc1)Nc1ccccc1-c1ccccc1,–,–,61,–,–,43
COc1ccc2c(c1)C(=NNc1ccc(C(=O)O)cc1)c1cc(OC)ccc1-2,–,–,–,–,–,–
O=[N+]([O-])c1ccc(COc2cccc(CO)c2)cc1,·,·,–,–,·,·
COC(=O)[C@@]12C[C@@H](CC(=O)NCCC(C)C)C(=O)N(Cc3cccc4ccccc34)C1=CCC(C)(C)C2,·,·,–,–,·,·
CC(=O)O[C@@H]1C=C[C@@H](C#Cc2ccc(C(C)(C)C)cc2)O[C@@H]1COC(=O)Nc1ccccc1,·,·,–,–,·,·
CN(C(=O)CSc1nnc(-c2ccco2)n1C)C1CCCCC1,·,·,–,–,·,·
Cc1ccccc1OCCCCc1c(C)n[nH]c1C,–,–,–,–,–,–
O=C(CCN1C(=O)/C(=C\c2ccccc2F)SC1=S)N1CCOCC1,·,·,–,–,·,·
O=C1CCCc2c1cc(C(=O)O)c(=O)n2-c1ccccc1,–,–,–,–,–,–
SMILES,OX1R antag-1,GPR7 antagonist,TAAR1 antagonist,TAAR1 ag,OX1R antag-2,CHO parental Ca
O=[n+]1c2c(n([O-])c3cc(F)c(N4CCCC4)cc31)CCC2,68,–,–,–,–,–
CCc1ccccc1N(C)S(=O)(=O)c1ccc2[nH]cc(C(=O)N3CCc4ccccc43)c(=O)c2c1,–,–,57,–,–,–
O=c1c2ccccc2ncn1-c1ccc([N+](=O)[O-])cc1[N+](=O)[O-],58.1,–,–,–,–,–
COc1ccc(NC(=O)CN(C)C(=O)c2ccc3c(c2)CC(c2ccccc2)OC3=O)cc1 (centres undefined),·,·,–,–,·,·
O=C(O)c1cc(O)c2c(c1)[C@H]([C@H]1c3cc(C(=O)O)cc(O)c3C(=O)c3c(O[C@@H]4O[C@H](CO)[C@@H](O)[C@H](O)[C@H]4O)cccc31)c1cccc(OC3O[C@H](CO)[C@@H](O)[C@H](O)[C@H]3O)c1C2=O (some centres undefined),–,·,–,–,–,–
O=C(COc1ccccc1C(=O)O)Nc1nc2ccc([N+](=O)[O-])cc2s1,59,–,–,–,–,42
OC[C@@H]1CN(Cc2ccco2)C[C@H](n2cnc3c(N4CCN(c5ccccc5)CC4)ncnc32)O1,·,·,–,–,·,·
COc1ccc(OCC(=O)OCC(=O)Nc2cc(S(=O)(=O)N3CCOCC3)ccc2Cl)cc1,–,·,–,–,–,–
COc1ccc(NC(=O)c2sccc2OS(=O)(=O)N(C)C)cc1,–,–,–,–,–,–
Cc1cc(C)n(-c2nc(NC(C)(C)C)nc(NC(C)(C)C)n2)n1,–,–,–,–,–,–
CCCn1c(SCC(=O)NCCc2ccccc2)nnc1-c1ccccn1,–,–,–,–,–,–
O=C(CSc1ncnc2[nH]ncc12)Nc1nc(-c2ccc(F)c(F)c2)cs1,52,–,62,–,45,42
O=C(NCCc1cccs1)C1CC(c2c(Cl)cccc2Cl)=NO1 (centres undefined),–,–,–,46.6,–,–
CCCc1ccc(Oc2c(-c3ccc(O)c(C)c3O)n[nH]c2C)cc1,–,–,–,–,–,29
O=C(/C=C/c1ccccc1[N+](=O)[O-])NCc1cccnc1,61,–,–,–,–,–
CCCNC(=O)/C(C#N)=C1\N=C(NC(=O)c2ccco2)c2ccccc21,47,–,–,–,–,–
Cc1ccc(CNC(=O)c2cc3c(C)nc4ccccc4c3o2)cc1,56.8,–,–,–,–,–
COc1ccc(CCC(=O)Nc2cccc(S(=O)(=O)N3CCCCCC3)c2)cc1OC,–,·,–,–,–,–
C#CCOCCOCCOCCNc1nc(N2CCN(C(=O)CCCCCCCCCCNC(=O)Cn3cc(C[C@@H](C)O)nn3)CC2)nc(N2CCN(C(=O)CCCCCCCCCCNC(=O)[C@H](CO)n3cc(CCCSC)nn3)CC2)n1,–,·,49.1,–,–,–
Cc1ccc(-c2nnc(Nc3ccc4c(c3)OCO4)c3ccccc23)cc1S(=O)(=O)NC(C)C,–,–,–,–,–,31.1
CCOC(=O)C1=CCN(S(=O)(=O)c2ccc(Br)cc2)C1c1cccc(Cl)c1 (centres undefined),·,·,–,–,·,·
